Test results taken from ChEMBL document CHEMBL4689842, “EUbOPEN Chemogenomics Library wave 1” (2021).

Test system: HEK-293T
Assay: Multiplex assay against HEK293T;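 as to Population Tubulin-Different-Phenotype (%): share of the cells with healthy nuclei that show this phenotype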
Assay type: toxicity, cell-based
Conditions: human
How it was run: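 Values for tubulin, mitochondrial-mass and membrane-permeability phenotypes are per cents of cells with healthy nuclei. These cells were identified by CellPathfinder machine-learning gating of live cells that had been stained at seeding with Hoechst33342, BioTracker Green Microtubule Cytoskeleton Dye, MitoTracker Red and Annexin V Alexa Fluor 680 and imaged on a CQ1 microscope at 37°C and 5% CO2 after compound addition. The gating first set Hoechst high-intensity objects apart from normal cells, then split normal cells into healthy, pyknosed or fragmented nuclei, and pyknosed cells into mitotic or apoptotic.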

[1] = 12 h, 1 µM, compound concentration 1 uM, replicate 1
[2] = 12 h, 1 µM, compound concentration 1 uM, replicate 2
[3] = 12 h, 10 µM, compound concentration 10 uM, replicate 1
[4] = 12 h, 10 µM, compound concentration 10 uM, replicate 2
[5] = 24 h, 1 µM, compound concentration 1 uM, replicate 1
[6] = 24 h, 1 µM, compound concentration 1 uM, replicate 2
[7] = 24 h, 10 µM, compound concentration 10 uM, replicate 1
[8] = 24 h, 10 µM, compound concentration 10 uM, replicate 2
[9] = 48 h, 1 µM, compound concentration 1 uM, replicate 1
[10] = 48 h, 1 µM, compound concentration 1 uM, replicate 2
[11] = 48 h, 10 µM, compound concentration 10 uM, replicate 1
[12] = 48 h, 10 µM, compound concentration 10 uM, replicate 2

Which “Population Apoptotic (%)” value [1] does the source give for `Cl.O=C(O)c1cc(-c2ccc(C3CCNCC3)cc2)c2ccc(-c3ccc(C(F)(F)F)cc3)cc2c1` here?
Its value is 43%.

What about the “Population Fragmented Nuclei (%)” value [1] of the same molecule?
The value was 17%.

And the “Population Healthy Nuclei (%)” value [1]?
Its value is 21%.

And the “Population Hoechst High Intensity Objects (%)” value [1]?
The value was 19%.

And the “Population Membrane Permeable-Phenotype (%)” value [1]?
The value was 0%.

And the “Population Mitochondria Different-Phenotype (%)” value [1]?
Its value is 76%.

And the “Population Mitotic Cells (%)” value [1]?
Its value is 56%.

What about the “Population Normal (%)” value [1] of the same molecule?
The value was 80%.

And the “Population Pyknosed Nuclei (%)” value [1]?
Its value is 61%.

What about the “Population Tubulin-Different-Phenotype (%)” value [1] of the same molecule?
Its value is 36%.

What about the “Total Cell Count” value [1] of the same molecule?
Its value is 147.

And the “Population Apoptotic (%)” value [2]?
Its value is 6%.

What about the “Population Fragmented Nuclei (%)” value [2] of the same molecule?
The value was 8%.

And the “Population Healthy Nuclei (%)” value [2]?
Its value is 38%.

And the “Population Hoechst High Intensity Objects (%)” value [2]?
Its value is 6%.

And the “Population Membrane Permeable-Phenotype (%)” value [2]?
Its value is 7%.

What about the “Population Mitochondria Different-Phenotype (%)” value [2] of the same molecule?
The value was 9%.

What about the “Population Mitotic Cells (%)” value [2] of the same molecule?
The value was 93%.

And the “Population Normal (%)” value [2]?
The value was 93%.

And the “Population Pyknosed Nuclei (%)” value [2]?
Its value is 52%.

And the “Population Tubulin-Different-Phenotype (%)” value [2]?
Its value is 4%.

What about the “Total Cell Count” value [2] of the same molecule?
The value was 178.

And the “Population Apoptotic (%)” value [3]?
Its value is 62%.

What about the “Population Fragmented Nuclei (%)” value [3] of the same molecule?
Its value is 16%.

And the “Population Healthy Nuclei (%)” value [3]?
Its value is 20%.

And the “Population Hoechst High Intensity Objects (%)” value [3]?
Its value is 10%.

And the “Population Membrane Permeable-Phenotype (%)” value [3]?
Its value is 3%.

And the “Population Mitochondria Different-Phenotype (%)” value [3]?
The value was 80%.

What about the “Population Mitotic Cells (%)” value [3] of the same molecule?
Its value is 37%.

What about the “Population Normal (%)” value [3] of the same molecule?
Its value is 89%.

What about the “Population Pyknosed Nuclei (%)” value [3] of the same molecule?
Its value is 62%.

What about the “Population Tubulin-Different-Phenotype (%)” value [3] of the same molecule?
Its value is 49%.

What about the “Total Cell Count” value [3] of the same molecule?
Its value is 305.

And the “Population Apoptotic (%)” value [4]?
The value was 64%.

What about the “Population Fragmented Nuclei (%)” value [4] of the same molecule?
Its value is 8%.

And the “Population Healthy Nuclei (%)” value [4]?
Its value is 16%.

What about the “Population Hoechst High Intensity Objects (%)” value [4] of the same molecule?
Its value is 16%.

What about the “Population Membrane Permeable-Phenotype (%)” value [4] of the same molecule?
Its value is 20%.

What about the “Population Mitochondria Different-Phenotype (%)” value [4] of the same molecule?
The value was 66%.

What about the “Population Mitotic Cells (%)” value [4] of the same molecule?
Its value is 35%.

What about the “Population Normal (%)” value [4] of the same molecule?
The value was 83%.

And the “Population Pyknosed Nuclei (%)” value [4]?
Its value is 75%.

And the “Population Tubulin-Different-Phenotype (%)” value [4]?
The value was 66%.

What about the “Total Cell Count” value [4] of the same molecule?
Its value is 111.

And the “Population Apoptotic (%)” value [5]?
The value was 43%.

And the “Population Fragmented Nuclei (%)” value [5]?
Its value is 14%.

And the “Population Healthy Nuclei (%)” value [5]?
The value was 33%.

What about the “Population Hoechst High Intensity Objects (%)” value [5] of the same molecule?
Its value is 22%.

And the “Population Membrane Permeable-Phenotype (%)” value [5]?
Its value is 2%.

And the “Population Mitochondria Different-Phenotype (%)” value [5]?
Its value is 59%.

And the “Population Mitotic Cells (%)” value [5]?
Its value is 56%.

And the “Population Normal (%)” value [5]?
The value was 77%.

What about the “Population Pyknosed Nuclei (%)” value [5] of the same molecule?
Its value is 51%.

What about the “Population Tubulin-Different-Phenotype (%)” value [5] of the same molecule?
Its value is 28%.

And the “Total Cell Count” value [5]?
The value was 160.

What about the “Population Apoptotic (%)” value [6] of the same molecule?
The value was 9%.

What about the “Population Fragmented Nuclei (%)” value [6] of the same molecule?
Its value is 8%.

And the “Population Healthy Nuclei (%)” value [6]?
Its value is 72%.

And the “Population Hoechst High Intensity Objects (%)” value [6]?
Its value is 4%.

And the “Population Membrane Permeable-Phenotype (%)” value [6]?
Its value is 4%.

And the “Population Mitochondria Different-Phenotype (%)” value [6]?
Its value is 11%.

What about the “Population Mitotic Cells (%)” value [6] of the same molecule?
The value was 90%.

And the “Population Normal (%)” value [6]?
Its value is 95%.

And the “Population Pyknosed Nuclei (%)” value [6]?
The value was 19%.

What about the “Population Tubulin-Different-Phenotype (%)” value [6] of the same molecule?
Its value is 9%.

And the “Total Cell Count” value [6]?
The value was 236.

And the “Population Apoptotic (%)” value [7]?
The value was 66%.

What about the “Population Fragmented Nuclei (%)” value [7] of the same molecule?
The value was 20%.

What about the “Population Healthy Nuclei (%)” value [7] of the same molecule?
The value was 18%.

And the “Population Hoechst High Intensity Objects (%)” value [7]?
Its value is 16%.

What about the “Population Membrane Permeable-Phenotype (%)” value [7] of the same molecule?
The value was 4%.

And the “Population Mitochondria Different-Phenotype (%)” value [7]?
Its value is 78%.

What about the “Population Mitotic Cells (%)” value [7] of the same molecule?
The value was 34%.

And the “Population Normal (%)” value [7]?
Its value is 83%.

What about the “Population Pyknosed Nuclei (%)” value [7] of the same molecule?
Its value is 60%.

What about the “Population Tubulin-Different-Phenotype (%)” value [7] of the same molecule?
Its value is 57%.

What about the “Total Cell Count” value [7] of the same molecule?
Its value is 297.

What about the “Population Apoptotic (%)” value [8] of the same molecule?
The value was 60%.

What about the “Population Fragmented Nuclei (%)” value [8] of the same molecule?
Its value is 11%.

What about the “Population Healthy Nuclei (%)” value [8] of the same molecule?
The value was 16%.

What about the “Population Hoechst High Intensity Objects (%)” value [8] of the same molecule?
Its value is 28%.

What about the “Population Membrane Permeable-Phenotype (%)” value [8] of the same molecule?
Its value is 0%.

And the “Population Mitochondria Different-Phenotype (%)” value [8]?
The value was 61%.

What about the “Population Mitotic Cells (%)” value [8] of the same molecule?
Its value is 39%.

What about the “Population Normal (%)” value [8] of the same molecule?
The value was 71%.

And the “Population Pyknosed Nuclei (%)” value [8]?
The value was 72%.

What about the “Population Tubulin-Different-Phenotype (%)” value [8] of the same molecule?
The value was 76%.

And the “Total Cell Count” value [8]?
Its value is 112.

And the “Population Apoptotic (%)” value [9]?
Its value is 38%.

What about the “Population Fragmented Nuclei (%)” value [9] of the same molecule?
Its value is 25%.

What about the “Population Healthy Nuclei (%)” value [9] of the same molecule?
The value was 27%.

What about the “Population Hoechst High Intensity Objects (%)” value [9] of the same molecule?
The value was 21%.

What about the “Population Membrane Permeable-Phenotype (%)” value [9] of the same molecule?
The value was 2%.

And the “Population Mitochondria Different-Phenotype (%)” value [9]?
The value was 25%.

And the “Population Mitotic Cells (%)” value [9]?
The value was 61%.

What about the “Population Normal (%)” value [9] of the same molecule?
The value was 78%.

What about the “Population Pyknosed Nuclei (%)” value [9] of the same molecule?
Its value is 47%.

And the “Population Tubulin-Different-Phenotype (%)” value [9]?
Its value is 19%.

What about the “Total Cell Count” value [9] of the same molecule?
Its value is 166.

What about the “Population Apoptotic (%)” value [10] of the same molecule?
The value was 8%.

And the “Population Fragmented Nuclei (%)” value [10]?
Its value is 4%.

And the “Population Healthy Nuclei (%)” value [10]?
The value was 82%.

And the “Population Hoechst High Intensity Objects (%)” value [10]?
Its value is 2%.

What about the “Population Membrane Permeable-Phenotype (%)” value [10] of the same molecule?
Its value is 4%.

What about the “Population Mitochondria Different-Phenotype (%)” value [10] of the same molecule?
Its value is 1%.

What about the “Population Mitotic Cells (%)” value [10] of the same molecule?
The value was 92%.

What about the “Population Normal (%)” value [10] of the same molecule?
The value was 97%.

What about the “Population Pyknosed Nuclei (%)” value [10] of the same molecule?
Its value is 13%.

What about the “Population Tubulin-Different-Phenotype (%)” value [10] of the same molecule?
Its value is 9%.

And the “Total Cell Count” value [10]?
Its value is 390.

And the “Population Apoptotic (%)” value [11]?
The value was 60%.

And the “Population Fragmented Nuclei (%)” value [11]?
The value was 34%.

What about the “Population Healthy Nuclei (%)” value [11] of the same molecule?
Its value is 7%.

And the “Population Hoechst High Intensity Objects (%)” value [11]?
Its value is 21%.

What about the “Population Membrane Permeable-Phenotype (%)” value [11] of the same molecule?
The value was 0%.

And the “Population Mitochondria Different-Phenotype (%)” value [11]?
Its value is 89%.

What about the “Population Mitotic Cells (%)” value [11] of the same molecule?
The value was 39%.

What about the “Population Normal (%)” value [11] of the same molecule?
Its value is 78%.

And the “Population Pyknosed Nuclei (%)” value [11]?
Its value is 58%.

What about the “Population Tubulin-Different-Phenotype (%)” value [11] of the same molecule?
The value was 78%.

And the “Total Cell Count” value [11]?
The value was 314.

What about the “Population Apoptotic (%)” value [12] of the same molecule?
The value was 40%.

What about the “Population Fragmented Nuclei (%)” value [12] of the same molecule?
The value was 13%.

What about the “Population Healthy Nuclei (%)” value [12] of the same molecule?
The value was 23%.

And the “Population Hoechst High Intensity Objects (%)” value [12]?
Its value is 27%.

What about the “Population Membrane Permeable-Phenotype (%)” value [12] of the same molecule?
The value was 20%.

What about the “Population Mitochondria Different-Phenotype (%)” value [12] of the same molecule?
Its value is 30%.

And the “Population Mitotic Cells (%)” value [12]?
The value was 59%.

And the “Population Normal (%)” value [12]?
Its value is 72%.

And the “Population Pyknosed Nuclei (%)” value [12]?
The value was 62%.

And the “Population Tubulin-Different-Phenotype (%)” value [12]?
Its value is 95%.

And the “Total Cell Count” value [12]?
The value was 119.
